Screens as filed in PubChem BioAssay.
OX1R antag-1: blocks the human orexin 1 receptor; AID 485270; inhibition, % at 6.6 µM; OX1R-expressing cells, FRET antagonist read-out; 330,000 tested, 1.8% active; O43613; in the data active means inhibition mostly above about 38%, no sharp cut-off; inactive means mostly below about 40%;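 further: 0% = agonist challenge alone and 100% = reference antagonist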
TAAR1 agonist: agonists of human TAAR1; Q96RJ0; activation, % at 3 µM; AID 624467; 360,000 tested, 0.99% active; CHO RD-HGA16 TAAR1, Fluo-8 calcium fluorescence; vehicle wells 0%, saturating PEA agonist 100%;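 active means activation above the mean activation of all test compounds in the run plus 3 SD, cut at about 38% in these data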
Target sequence (Q96RJ0 whole entry, looked up): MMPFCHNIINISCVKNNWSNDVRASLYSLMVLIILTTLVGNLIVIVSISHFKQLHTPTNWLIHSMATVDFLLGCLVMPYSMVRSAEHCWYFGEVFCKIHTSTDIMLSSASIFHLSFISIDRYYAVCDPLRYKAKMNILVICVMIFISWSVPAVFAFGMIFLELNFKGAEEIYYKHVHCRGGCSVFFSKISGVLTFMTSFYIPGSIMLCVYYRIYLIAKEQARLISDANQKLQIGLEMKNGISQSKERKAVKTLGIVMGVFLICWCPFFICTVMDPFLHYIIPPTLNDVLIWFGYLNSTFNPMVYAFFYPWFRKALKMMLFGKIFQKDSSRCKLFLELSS
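Test system: RD-HGA16 (CHO) cells co-expressing Gα16 and hTAAR1 / Benchmarks: DMSO vehicle as 0%, PEA at EC100 as 100% / Repeats: no replicates (n 1) / Measure: % activation from peak over basal fluorescence ratio, DMSO-to-PEA scaled / Timing: 17-24 h plating, Fluo-8 75 min 37 °C, 30 min RT / Technique: kinetic Fluo-8 calcium fluorescence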
CHO parental Ca: counter-screen for OX1R antagonists: effect in parental CHO cells; inhibition, % at 5.6 µM; 330,000 tested, 0.63% active; parental CHO-K1, ATP-induced calcium, Fluo-8 fluorescence;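 active means inhibition above that plate's mean sample inhibition plus 3 SD, cut at about 26% in these data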;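 further: 0% = ATP-challenged DMSO wells and 100% = DMSO wells without ATP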
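Material: Parental CHO cells | Reagent: ATP | Compound dosing: Single nominal dose of 5.6 µM per compound | Detection: Intracellular calcium via Fluo-8 no-wash fluorescent dye | Read-out: % inhibition of ATP-induced calcium mobilization | Benchmarks: Low control ATP plus DMSO, high control DMSO only | Replicates: Singlicate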
GPR7 antagonist: antagonists of human GPR7 (neuropeptides B/W receptor 1); P48145; GPR7-expressing cells, fluorescence antagonist assay; inhibition, % at 4.4 µM; 290,000 tested, 1.1% active; AID 1861; in the data active means inhibition above about 16%, passing the limit was not always enough;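 further: cells stimulated with the agonist NPW; 0% = agonist with vehicle and 100% = vehicle without agonist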
Target sequence (P48145 whole entry, looked up): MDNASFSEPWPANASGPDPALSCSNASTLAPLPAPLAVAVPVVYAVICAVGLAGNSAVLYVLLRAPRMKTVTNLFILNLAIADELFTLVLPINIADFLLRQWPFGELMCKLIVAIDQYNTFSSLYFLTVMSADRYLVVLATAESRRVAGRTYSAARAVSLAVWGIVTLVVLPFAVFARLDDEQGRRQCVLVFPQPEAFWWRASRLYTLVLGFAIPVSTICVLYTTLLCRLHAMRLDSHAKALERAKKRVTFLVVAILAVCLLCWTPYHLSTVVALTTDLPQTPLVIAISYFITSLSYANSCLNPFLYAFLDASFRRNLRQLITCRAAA
TAAR1 antagonist: antagonists of human TAAR1; Q96RJ0; CHO RD-HGA16 TAAR1, Fluo-8 calcium fluorescence, antagonist; inhibition, % at 3 µM; 360,000 tested, 1.5% active;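 active means inhibition above a per-plate cutoff, the mean inhibition of test compounds on that plate plus 3 SD, cut at about 49% in these data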;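 further: 0% = DMSO plus EC80 beta-PEA response and 100% = DMSO alone without agonist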
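Assay system: CHO-derived RD-HGA16 cells stably expressing human TAAR1 plus Gα16. Timing: 140 s kinetic read after compound, 140 s after agonist. Technique: kinetic Fluo-8 calcium fluorescence measurement. Measure: % inhibition of agonist calcium response.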
OX1R antag-2: antagonists of human orexin 1 receptor; O43613; CHO/OX1R cells, Fluo-8 calcium fluorescence, orexin A; inhibition, % at 5 µM; 330,000 tested, 0.43% active;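 active means inhibition above its plate's threshold, mean inhibition of all tested compounds on the plate plus 3 SD, cut at about 37% in these data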;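 further: 0% = orexin A challenge wells and 100% = SB-334867-A antagonist wells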
TAAR1 ag conf: confirmation of human TAAR1 agonists. shares compounds with TAAR1 agonist. activation, % at 3 µM. CHO RD-HGA16 TAAR1, Fluo-8 calcium fluorescence; scaled: DMSO 0%, maximal phenethylamine 100%. 2,400 tested, 82% active. AID 651783;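 active means activation above a cutoff set at the run's mean compound activation plus 3 SD, cut at about 39% in these data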
Ga16 nonsel ag: nonselective agonism, TAAR1 counter-screen; 2,400 tested, 50% active; activation, % at 3 µM; shares compounds with TAAR1 agonist; CHO-Ga16 parental, Fluo-8 calcium fluorescence; normalized to maximal ATP response, DMSO zero;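 active means activation above the run cutoff, the mean activation over all tested wells plus 3 SD, cut at about 12% in these data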;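 further: 0% = DMSO wells and 100% = maximal ATP response on the peak over basal ratio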
TAAR1 desens: human TAAR1 agonist that also desensitizes the receptor; shares compounds with TAAR1 agonist; CHO RD-HGA16 hTAAR1, Fluo-8 calcium, beta-PEA response inhibition; inhibition, % at 3 µM; 2,400 tested, 46% active;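 active means inhibition above the run cutoff, the mean inhibition of all test compounds plus 3 SD, cut at about 49% in these data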;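 further: beta-PEA stimulus applied at its EC80; loss of beta-PEA calcium signal after compound pretreatment read as receptor desensitization; 0% = DMSO with beta-PEA at EC80 and 100% = DMSO alone without agonist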
Ga16 nonsel ant: nonselective Ga16 antagonist in TAAR1 agonist counter-screen; shares compounds with TAAR1 agonist; CHO-Ga16 ATP-induced calcium, Fluo-8 fluorescence; inhibition, % at 3 µM; 2,400 tested, 39% active; AID 651952;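 active means inhibition above the plate's mean compound inhibition plus 3 SD, computed per plate, cut at about 22% in these data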;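 further: 0% = EC80 ATP with DMSO and 100% = DMSO wells without ATP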
* marks the source's active call; other numbers are inactive results; / = no result shown. An excerpt weighted towards active compounds, which were near 4.5% of everything screened.

SMILES	OX1R antag-1	TAAR1 agonist	CHO parental Ca	GPR7 antagonist	TAAR1 antagonist	OX1R antag-2	TAAR1 ag conf	Ga16 nonsel ag	TAAR1 desens	Ga16 nonsel ant
Cc1cc(Oc2cccnc2)ccc1NC(=O)CCc1c[nH]c2ccccc12	/	1	/	/	-1	/	/	/	/	/
COc1ccc(CC(=O)NC(=S)Nc2cccc(C)c2)cc1	-7	82*	1	/	49*	-1	71*	50*	52*	45*
COC(=O)C1=C(C)N(Cc2cccc(C(F)(F)F)c2)C(=NCC2CC2)NC1c1ccc(F)cc1 (stereo not drawn)	/	96*	/	/	101*	/	101*	72*	94*	81*
CCCNC(=O)c1ccc2c(c1)nc(C)n2-c1cccc(Cl)c1	6	6	-11	1	-5	-15	/	/	/	/
CN1CCN(c2nc3c(c(=O)n(C)c(=O)n3C)n2Cc2ccccc2F)CC1	10	0	-9	1	3	-8	/	/	/	/
COc1ccc(-c2nc3ccccc3c(=O)n2CC(C)C)cc1	4	-4	-11	3	-4	-19	/	/	/	/
COC(=O)CC(=O)CC(NS(=O)(=O)c1ccc(C)cc1)c1ccccc1 (stereo not drawn)	/	1	/	/	-17	/	/	/	/	/
CCCn1c(SCC(=O)Nc2ccc3c(c2)OCCO3)nnc1-c1ccco1	16	12	-23	-10	-11	-38	/	/	/	/
CC1(c2ccc(OC(F)F)cc2)NC(=O)N(CC(=O)Nc2cccnc2Cl)C1=O (stereo not drawn)	10	129*	9	/	73*	6	131*	86*	78*	40*
COCCCn1c(O)c(/C=C2\N=C(C#N)C(=Nc3ccc(C)cc3)O2)sc1=S	17	52*	39*	-9	74*	34	20	15*	10	25*
CC(C)c1ccc(OCCCN2CCC(C(O)(c3ccccc3)c3ccccc3)CC2)cc1	/	41*	/	/	46	/	59*	35*	59*	55*
C=CCN1C(=O)S/C(=C/c2ccsc2)C1=O	5	2	3	-9	-8	-15	/	/	/	/
NNc1nc(Nc2ccccc2)nc(N2CCCCC2)n1	8	45*	-40	2	16	-33	66*	2	41	5
O=C(N[C@H](Cc1ccccc1)C(=O)N1CCN(C(=O)N2CCOCC2)CC1)[C@H]1O[C@@H](n2ccc(=O)[nH]c2=O)[C@H](O)[C@@H]1O	/	2	/	/	-7	/	/	/	/	/
Cc1cc(C(=O)CSc2nnnn2-c2ccccc2)c(C)n1CCc1ccccc1	14	58*	-13	0	-3	-21	99*	0	83*	11
Cc1ccc(-c2nc(CS(=O)CC(=O)NCc3ccco3)c(C)o2)cc1 (stereo not drawn)	0	-2	-13	-9	10	-6	/	/	/	/
Cc1ccc(N2CCN(S(=O)(=O)c3ccc4oc(=O)ccc4c3)CC2)cc1Cl	7	1	6	-10	19	0	/	/	/	/
COc1ccc(NC(=S)N2CCc3ccccc3C2)cc1	13	84*	-7	-5	53*	-4	93*	9	31	-3
Cc1c(Cl)cccc1NC(=O)Cc1ccc([N+](=O)[O-])cc1	5	56*	-1	12	18	-16	31	17*	15	13
COc1ccc(CC(=O)Nc2ccc(NC(=O)c3ccccc3F)cc2)cc1	2	109*	58*	-1	99*	22	60*	35*	42	16
O=C(NCCc1ccccc1)C(NS(=O)(=O)c1cccc2nsnc12)c1ccccc1 (stereo not drawn)	74*	41*	-18	-6	11	-15	76*	-1	41	11
Cc1cccc(C)c1NC(=S)NCCc1ccccn1	4	3	-1	-6	-16	-18	/	/	/	/
C[C@@H]1ON(C)[C@H]2C[C@H]3c4cc(N5CCN(C)CC5)ccc4CCN3C[C@@H]12	/	2	/	/	-24	/	/	/	/	/
CSc1ccc(CCNC(=O)c2ccc(CS(=O)Cc3ccccc3Cl)o2)cc1 (stereo not drawn)	15	14	-23	-2	47	-7	/	/	/	/
Cc1cc(OCC(=O)NNC(=S)NC(=O)c2ccc(Br)o2)ccc1Cl	/	121*	/	-4	66*	/	98*	73*	75*	56*
SMILES	OX1R antag-1	TAAR1 agonist	CHO parental Ca	GPR7 antagonist	TAAR1 antagonist	OX1R antag-2	TAAR1 ag conf	Ga16 nonsel ag	TAAR1 desens	Ga16 nonsel ant
Cc1ccc(/C=N/NC(=O)c2nnn(-c3nonc3N)c2-c2cccs2)cc1	9	131*	-28	-5	78*	-64	129*	96*	79*	43*
Cc1cc(C(C)C)n2c(nc3ccccc32)c1C#N	11	/	-7	-9	/	-16	/	/	/	/
Cn1ccc2c(N3CCCCCCC3)cc3c(c21)C1CCC3O1 (stereo not drawn)	/	11	/	/	-46	/	/	/	/	/
Cc1cc(C)cc(OCC(=O)Nc2ccc3c4c(cccc24)CC3)c1	7	102*	-6	4	81*	0	34	0	21	1
O=C(Nc1ccccc1)Nc1ccc(Oc2cccnc2)nc1	13	67*	-4	-3	-18	2	90*	12*	80*	20
CCO[C@@H]1OC(C(=O)NCc2ccccc2)=C[C@H](c2ccc3c(c2)OCO3)[C@H]1CCCO	14	10	-17	-15	-11	-29	/	/	/	/
O=C(COC(=O)/C=C/c1cccc(Br)c1)NC1CCCC1	15	2	-16	/	-15	-22	/	/	/	/
Cc1cc(C(=O)COC(=O)c2ccc(NC(=O)CC#N)cc2)c(C)n1CCc1ccc(F)cc1	10	55*	11	/	46	17	82*	6	77*	30*
O=C(COC(=O)c1ccc(F)c(S(=O)(=O)N2CCOCC2)c1)Nc1ccc2[nH]c(=O)[nH]c2c1	7	6	3	/	-25	20	/	/	/	/
O=C(OCCN1C(=O)c2cccc3c(N4CCOCC4)ccc(c23)C1=O)c1ccccc1Cl	69*	128*	91*	0	105*	82*	93*	94*	95*	86*
CCN(CC(=O)Nc1c(F)cccc1F)C(=O)CCc1nc2ccccc2c(=O)[nH]1	28	0	-1	/	6	8	/	/	/	/
